pIC50: −log10 of the molar value.
molecular target: RNA-directed RNA polymerase (Hepacivirus hominis, UniProt O39930); assay: Concentration required for inhibiting hepatitis C virus NS5B RNA polymerase activity.
Procedure, shortened: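 HCV NS5B polymerase IC50; each value is the mean of at least duplicate experiments, run on two separate weighings of compound.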

Chain of RNA-directed RNA polymerase (O39930 whole entry): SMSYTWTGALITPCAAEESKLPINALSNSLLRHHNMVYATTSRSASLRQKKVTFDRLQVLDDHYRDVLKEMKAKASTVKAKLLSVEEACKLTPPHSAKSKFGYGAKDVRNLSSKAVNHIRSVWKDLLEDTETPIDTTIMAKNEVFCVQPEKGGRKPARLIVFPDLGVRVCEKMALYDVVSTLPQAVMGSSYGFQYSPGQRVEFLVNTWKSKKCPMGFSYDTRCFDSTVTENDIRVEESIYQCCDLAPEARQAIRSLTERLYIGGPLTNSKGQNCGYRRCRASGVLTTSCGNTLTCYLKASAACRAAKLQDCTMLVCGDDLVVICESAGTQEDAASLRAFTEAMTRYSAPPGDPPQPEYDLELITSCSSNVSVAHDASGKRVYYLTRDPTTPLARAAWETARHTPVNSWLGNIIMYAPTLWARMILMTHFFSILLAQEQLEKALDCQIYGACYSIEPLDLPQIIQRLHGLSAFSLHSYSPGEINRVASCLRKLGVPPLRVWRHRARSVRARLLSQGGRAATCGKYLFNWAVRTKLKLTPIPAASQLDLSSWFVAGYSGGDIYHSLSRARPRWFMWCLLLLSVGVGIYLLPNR

Going from O=C(N[C@@H](Cc1c[nH]c2ccccc12)C(=O)O)c1ccc2c(c1)nc(-c1ccccn1)n2C1CCCCC1 to O=C(N[C@@H](Cc1c[nH]c2ccc(O)cc12)C(=O)O)c1ccc2c(c1)nc(-c1ccccn1)n2C1CCCCC1, the pIC50 rises from 5.72 to 6.85 (1.13 log units). The second is the more potent here.

First: O=C(O)C(=O)Nc1ccc2[nH]cc(C[C@H](NC(=O)c3ccc4c(c3)nc(-c3ccoc3)n4C3CCCCC3)C(=O)O)c2c1
Second: CC(=O)Nc1ccc2[nH]cc(C[C@H](NC(=O)c3ccc4c(c3)nc(-c3ccoc3)n4C3CCCCC3)C(=O)O)c2c1
The pIC50 of the first is 0.88 log units higher: 8.10 for the first, 7.22 for the second. The first is the more potent here.

Compared with COc1ccc([C@H](C)NC(=O)c2ccc3c(c2)nc(-c2ccccn2)n3C2CCCCC2)cc1OC, COc1ccc([C@@H](C)NC(=O)c2ccc3c(c2)nc(-c2ccccn2)n3C2CCCCC2)cc1OC is 0.60 log units higher in pIC50: 4.92 for the first, 5.52 for the second.

Compared with Cc1ccc2[nH]cc(C[C@H](NC(=O)c3ccc4c(c3)nc(-c3ccoc3)n4C3CCCCC3)C(=O)O)c2c1, Nc1ccc2[nH]cc(C[C@H](NC(=O)c3ccc4c(c3)nc(-c3ccoc3)n4C3CCCCC3)C(=O)O)c2c1 is 1.39 log units higher in pIC50: 5.66 for the first, 7.05 for the second.

Going from O=C(N[C@@H](Cc1ccc(O)cc1)C(=O)O)c1ccc2c(c1)nc(-c1ccoc1)n2C1CCCCC1 to O=C(N[C@@H](Cc1ccccc1)C(=O)O)c1ccc2c(c1)nc(-c1ccoc1)n2C1CCCCC1, the pIC50 falls from 6.40 to 5.40 (1.00 log units). The first is the more potent here.

Compared with COc1ccc([C@H](NC(=O)c2ccc3c(c2)nc(-c2ccccn2)n3C2CCCCC2)C(=O)O)cc1OC, COc1ccc([C@H](NC(=O)c2ccc3c(c2)nc(-c2ccoc2)n3C2CCCCC2)C(=O)O)cc1OC is 0.70 log units higher in pIC50: 5.70 for the first, 6.40 for the second. The second is the more potent here.

First: O=C(N[C@@H](Cc1c[nH]c2ccc(F)cc12)C(=O)O)c1ccc2c(c1)nc(-c1ccoc1)n2C1CCCCC1
Second: O=C(N[C@@H](Cc1c[nH]c2ccc(O)cc12)C(=O)O)c1ccc2c(c1)nc(-c1ccoc1)n2C1CCCCC1
The pIC50 of the first is 1.76 log units lower: 5.54 for the first, 7.30 for the second.

Going from O=C(O)c1ccc2[nH]cc(C[C@H](NC(=O)c3ccc4c(c3)nc(-c3ccoc3)n4C3CCCCC3)C(=O)O)c2c1 to NC(=O)c1ccc2[nH]cc(C[C@H](NC(=O)c3ccc4c(c3)nc(-c3ccoc3)n4C3CCCCC3)C(=O)O)c2c1, the pIC50 falls from 7.70 to 7.43 (0.27 log units).

First: Cn1cc(C[C@@H](NC(=O)c2ccc3c(c2)nc(-c2ccoc2)n3C2CCCCC2)C(=O)O)c2cc(O)ccc21
Second: O=C(N[C@H](Cc1c[nH]c2ccc(O)cc12)C(=O)O)c1ccc2c(c1)nc(-c1ccoc1)n2C1CCCCC1
The pIC50 of the first is 0.65 log units higher: 6.80 for the first, 6.15 for the second.

CS(=O)(=O)Nc1ccc2[nH]cc(C[C@H](NC(=O)c3ccc4c(c3)nc(-c3ccoc3)n4C3CCCCC3)C(=O)O)c2c1 and O=C(N[C@@H](Cc1c[nH]c2ccc(NS(=O)(=O)C(F)(F)F)cc12)C(=O)O)c1ccc2c(c1)nc(-c1ccoc1)n2C1CCCCC1 are within 0.2 log units of each other in pIC50: 6.92 for the first, 6.82 for the second.

Compared with O=C(N[C@@H](Cc1ccccc1)C(=O)O)c1ccc2c(c1)nc(-c1ccccn1)n2C1CCCCC1, O=C(N[C@@H](Cc1ccc(O)cc1)C(=O)O)c1ccc2c(c1)nc(-c1ccccn1)n2C1CCCCC1 is 0.67 log units higher in pIC50: 5.15 for the first, 5.82 for the second.

O=C(N[C@@H](Cc1c[nH]c2ccccc12)C(=O)O)c1ccc2c(c1)nc(-c1ccoc1)n2C1CCCCC1 and COc1ccc2[nH]cc(C[C@H](NC(=O)c3ccc4c(c3)nc(-c3ccoc3)n4C3CCCCC3)C(=O)O)c2c1 are the same in pIC50: 6.40 for the first, 6.40 for the second.

Compared with O=C(O)COc1ccc2[nH]cc(C[C@H](NC(=O)c3ccc4c(c3)nc(-c3ccoc3)n4C3CCCCC3)C(=O)O)c2c1, CC(C)(Oc1ccc2[nH]cc(C[C@H](NC(=O)c3ccc4c(c3)nc(-c3ccoc3)n4C3CCCCC3)C(=O)O)c2c1)C(=O)O is 0.72 log units lower in pIC50: 7.72 for the first, 7.00 for the second.

Going from O=C(N[C@@H](Cc1c[nH]c2ccc(C3N=NN=N3)cc12)C(=O)O)c1ccc2c(c1)nc(-c1ccoc1)n2C1CCCCC1 to O=C(N[C@@H](Cc1c[nH]c2ccc([N+](=O)[O-])cc12)C(=O)O)c1ccc2c(c1)nc(-c1ccoc1)n2C1CCCCC1, the pIC50 falls from 7.82 to 5.70 (2.12 log units). The first is the more potent here.

First: COc1ccc(CNC(=O)c2ccc3c(c2)nc(-c2ccccn2)n3C2CCCCC2)cc1OC
Second: O=C(NCCc1c[nH]c2ccc(O)cc12)c1ccc2c(c1)nc(-c1ccoc1)n2C1CCCCC1
The pIC50 of the first is 0.67 log units lower: 5.15 for the first, 5.82 for the second. The second is the more potent here.

Work on Cc1[nH]c2ccc(O)cc2c1C[C@H](NC(=O)c1ccc2c(c1)nc(-c1ccoc1)n2C1CCCCC1)C(=O)O yielded a pIC50 of 6.34.
